Results gathered from unrelated publications.
Compare with care: the assays were run in different laboratories.
Cell line: A549
Read-out: cell growth or viability

With `CC(C)Cc1ccc([C@H](C)C(=O)O)cc1` the IC50 was 349 µM (SRB; 72 h).
With `O=C(N[C@@H](CSCc1ccc([N+](=O)[O-])cc1)C(=O)NO)c1ccccc1` the IC50 was 48.2 µM (MTT; 48 h).
With `C(=N\Nc1cc(N/N=C/c2cccc3cccnc23)nc(-c2ccccc2)n1)/c1cccc2cccnc12` the IC50 was 12.6 µM (MTT; 48 h).
The IC50 of `C/C(=N\C1CCCCC1/N=C(\C)c1c(O)c2ccccc2oc1=O)c1c(O)c2ccccc2oc1=O` (centres unmarked) is reported as 6.56 µM (MTT; 48 h).
With `COC(=O)c1cc(C(C)=NNc2nc(-c3ccc(C)cc3)cs2)ccc1O` the IC50 was 9.61 µM (MTT; 96 h).
`CCCCn1cnc2ccc(-c3ccc(NC(=O)Nc4ccc(OC(F)(F)F)cc4)nc3)cc2c1=O` gave an IC50 of > 10 µM (CCK-8; 72 h).
`COc1cccc(NC(=S)N/N=C/c2cccc3cc4ccccc4nc23)c1` gave an IC50 of > 50 µM (MTT; 48 h).
`NS(=O)(=O)c1ccc(-n2nc(-c3nnc(CCl)o3)cc2-c2ccccc2)cc1` has an IC50 of 22.3 µM (fluorescence; 48 h).
With `COc1cccc(NC(=O)Nc2nc3cc(-c4ccc5ncn(CC(=O)N6CCOCC6)c(=O)c5c4)ccc3s2)c1` the IC50 was > 20 µM (MTT; 72 h).
`CCCCn1cnc2ccc(-c3ccc(NC(=O)c4ccccc4)nc3)cc2c1=O` has an IC50 of > 10 µM (CCK-8; 72 h).
The IC50 of `CCCC(=O)Nc1nc2cc(-c3ccc4ncn(Cc5ccccc5)c(=O)c4c3)ccc2s1` is reported as 7.87 µM (MTT; 72 h).
The IC50 of `Cc1ccc(NC(=O)Nc2ccc(-c3ccc4ncn(Cc5ccccc5)c(=O)c4c3)cn2)cc1` is reported as > 10 µM (CCK-8; 72 h).
`NNc1nc2ccc(Br)cc2c(=O)n1-c1ccc(F)cc1` has an IC50 of 63.9 µM (MTT; 48 h).
`Cc1cccc(C)c1NC(=S)N/N=C/c1ccc(N2CCC(O)CC2)cc1` gave an IC50 of 1.56 µM (MTT; 24 h).
`O=C(Nc1ccc(F)cc1)Nc1nc2cc(-c3ccc4ncn(CC5CC5)c(=O)c4c3)ccc2s1` gave an IC50 of 2.48 µM (MTT; 72 h).
`CCCCCC(=O)Nc1ccc(-c2ccc3ncn(Cc4ccccc4)c(=O)c3c2)cn1` gave an IC50 of > 10 µM (CCK-8; 72 h).
The IC50 of `CC(C)[C@@H]1NC(=O)[C@@H](Cc2c[nH]cn2)NC(=O)[C@H]([C@@H](C)O)NC(=O)[C@@H](CCCN)NC(=O)[C@H](Cc2ccccc2)NC(=O)[C@@H](Cc2ccccc2)NC1=O` is reported as 55.8 µM (ATP luminescence).
`O=C(Nc1ccc(-c2ccc3ncn(Cc4ccccc4)c(=O)c3c2)cn1)c1ccco1` gave an IC50 of > 10 µM (CCK-8; 72 h).
The IC50 of `O=C(O)c1ccc(NCc2cc(Br)ccc2O)cc1` is reported as > 100 µM (resazurin; 72 h).
The IC50 of `CCCCn1cnc2ccc(-c3ccc(NC(=O)Nc4ccc(OC)cc4)nc3)cc2c1=O` is reported as > 10 µM (CCK-8; 72 h).
With `COc1cccc(CNc2ccc(C(=O)O)cc2)c1O` the IC50 was > 100 µM (resazurin; 72 h).
`CCCCC(=O)Nc1ccc(-c2ccc3ncn(CC4CC4)c(=O)c3c2)cn1` gave an IC50 of 0.42 µM (CCK-8; 72 h).
The IC50 of `NNc1nc2c(Cl)cc(Cl)cc2c(=O)n1-c1ccc(F)cc1` is reported as 80 µM (MTT; 48 h).
